# Rows were chosen to be rich in hits. Some 4% of all compounds tested hit in one or more screens of this group.
# E-selectin induc = E-selectin induction on HUVECs; HUVEC E-selectin immunofluorescence imaging; normalized: neutral wells 0, TNF-alpha wells 100; activation, % at 7.58 µM; 0.37% of 260,000 active;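 active means mean E-selectin-positive cell signal at least 10% of the positive control, reached in at least 60% of replicates, without over 20% cell loss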
#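 Read-out basis: % PE-positive cells; Test system: HUVEC primary endothelial cells; Technique: immunofluorescence imaging; Dosing: single-point compound dose.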
# FN deposit inh = fibronectin deposition inhibition. AH1F fibroblasts, Alexa488-fibronectin deposition fluorescence, overnight. 0.086% of 350,000 active. inhibition, % at 12.6 µM;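 active means mean inhibition across replicates of 30% or more, regardless of how many single replicates reach that level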
#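 Material: AH1F fibroblast monolayer depositing Alexa488-labelled fibronectin into matrix | Input: 10000 AH1F cells/well | Medium: DMEM plus 2% serum, read in PBS | Reagent: Alexa488-fibronectin, 24 nM final in well | Compound dosing: One dose per compound, pinned | Schedule: 1 h adhesion, overnight exposure | Measured by: Fluorescence at 485 nm excitation, 525 nm emission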
# FGF22 binding = FGF22 (human) thermal shift binding; recombinant FGF22 thermal shift, SYPRO orange fluorescence; percent of sucrose octasulfate shift, DMSO zero; activity (Tm shift, normalised), % at 9.99 µM; 1.5% of 340,000 active; AID 651658;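 active means mean Tm shift, scaled 0 neutral to 100 positive control, at about 1.3% or above, every replicate too, limit read from the data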
# Target sequence (Q9HCT0 whole entry, looked up): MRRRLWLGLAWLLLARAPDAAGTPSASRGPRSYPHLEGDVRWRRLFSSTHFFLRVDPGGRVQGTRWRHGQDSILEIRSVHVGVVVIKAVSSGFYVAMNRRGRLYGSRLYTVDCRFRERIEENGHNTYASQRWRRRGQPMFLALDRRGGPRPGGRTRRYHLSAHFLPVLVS
# C2C12 statin = suppressors of simvastatin-induced myotoxicity in C2C12 myotubes; AID 602340; rescue of ATP level, % at 7.49 µM; 0.78% of 330,000 active; ATP luminescence, 48 h; scaled: DMSO 0, geranylgeraniol control 100;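 active means mean ATP rescue above about 67%, or every replicate alone reaching that limit, limit read from the data, passing the limit was not always enough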;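 further: myotubes were challenged with 10 µM simvastatin during compound exposure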
# SIRT5 block = blocks human SIRT5 desuccinylation of peptide. Q9NXA8. AID 652115. inhibition, % at 15 µM. Purified SirT5, succinyl-peptide AMC, trypsin-coupled fluorescence. 1.1% of 330,000 active; in the data active means inhibition above about 15%
# Target sequence (Q9NXA8 whole entry, looked up): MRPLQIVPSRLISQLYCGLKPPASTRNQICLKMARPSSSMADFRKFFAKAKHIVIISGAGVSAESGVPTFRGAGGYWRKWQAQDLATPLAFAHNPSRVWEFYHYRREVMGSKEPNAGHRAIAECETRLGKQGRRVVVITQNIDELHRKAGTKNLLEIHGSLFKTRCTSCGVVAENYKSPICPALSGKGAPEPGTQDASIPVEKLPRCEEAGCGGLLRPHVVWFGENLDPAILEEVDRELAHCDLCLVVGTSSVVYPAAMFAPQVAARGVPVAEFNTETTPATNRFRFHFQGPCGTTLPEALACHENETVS
# rRNA inh HTS = selective bacterial rRNA inhibition in E. coli; E. coli WT GFP vs humanized-ribosome RFP mutants, fluorescence, 24 h; stronger effect = lower value; DMSO median 0, no signal -100; 1.6% of 350,000 active; GFP signal change (wild-type ribosome), % (concentration not given with the values);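 active means significant combined selectivity score with lowered wild-type GFP, culture density cut under 30%, mutant RFP and density less affected; inactive means any of these conditions unmet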
# Numbers stand for hits; - = inactive; . = no result given.
SMILES,E-selectin induc,FN deposit inh,FGF22 binding,C2C12 statin,SIRT5 block,rRNA inh HTS
COc1ccc(Nc2nc3ccccc3nc2NS(=O)(=O)c2cccs2)cc1,-,-,.,-,.,.
CCCC#Cc1cnc2c(c1)C(=O)N([C@H](C)CO)C[C@@H](C)[C@H](CN(C)CCC)O2,-,.,-,-,-,-
Cc1ccc(-n2cnc3cc(NCc4cccs4)ccc32)cc1,.,-,.,-,.,.
O=C1CC(N2CCN(C/C=C/c3ccccc3)CC2)C(=O)N1Cc1ccc(N2CCCC2=O)cc1 (stereo not given),.,-,.,100,.,.
S=C(NCc1ccco1)N/N=C/c1ccc(Cl)cc1,-,-,-,.,-,-39
CC1(C)OC(=O)C=C[C@]2(C)[C@H]3CC[C@@]4(C)[C@H](c5ccoc5)OC(=O)[C@H]5O[C@]54[C@]3(C)C(=O)C[C@@H]12,-,-,16.6,-,.,-
COc1cccc(-c2cn(CC[C@H]3CC[C@H](NS(=O)(=O)Cc4ccccc4)[C@@H](CO)O3)nn2)c1,-,-,-,-,-,-
O=C1/C(=C/c2ccccc2F)SC(=S)N1CCC(=O)N1CCCCC1CCO (stereo not given),-,-,-,-,-,-23.2
Cc1nn(CC(=O)NCCCN2CCC(Cc3ccccc3)CC2)c(=O)c2cc(-c3ccccc3)nn12,-,-,-,-,25.1,-
COc1cccc(S(=O)(=O)N(C)C[C@@H]2Oc3cc(C4=CCCC4)ccc3S(=O)(=O)N([C@H](C)CO)C[C@H]2C)c1,-,-,-,-,23,-
COc1ccc(CNC(=O)c2c(O)c3cccc4c3n(c2=O)CCC4)cc1OC,.,.,.,78.9,.,.
COc1ccc(NC(=S)N/C(=N/S(=O)(=O)c2ccc(C)cc2)c2ccccc2)cc1,.,-,43,-,-,-
COc1ccc(/C=C2\Oc3cc(OCC(N)=O)ccc3C2=O)cc1OC,-,-,-,-,-,-29
CC(=O)OC1CCC2(C)C(CCC3C2CC(=O)C2(C)C3CC(C3CCCC3=O)C2C(C)=O)C1 (stereo not given),.,-,-,-,15,-
O=c1c(Cc2ccc(F)cc2)c(O)ccn1CCc1cnc[nH]1,.,-,43,.,-,-
Cc1nc(N2CCCCC2)sc1C(=O)c1cccc([N+](=O)[O-])c1,-,-,-,.,-,-
COCC(=O)N(C)C[C@@H]1Oc2ncc(-c3ccc(C)cc3)cc2C(=O)N([C@@H](C)CO)C[C@@H]1C,-,-,-,-,-,-
Cc1ccccc1NC1=C/C(=N\S(=O)(=O)c2cccs2)c2ccccc2C1=O,.,52,.,-,.,.
COc1ccc(S(=O)(=O)O/N=C2\CCCc3ccccc32)cc1,.,-,.,72.4,.,.
O=c1[nH]cnc2c1sc(=S)n2-c1ccccc1,.,.,.,-,.,.
NS(=O)(=O)c1cccc2c1c([N+](=O)[O-])cc1nc(O)c(O)nc12,-,-,-,-,16,.
O=C(C[C@H]1C=C[C@@H](NC(=O)c2ccc(F)cc2)[C@H](CO)O1)NCCc1ccccc1,-,-,-,-,-,-
O=C1c2ccccc2C(c2nnnn2Cc2ccccc2)N1Cc1ccc(F)cc1 (stereo not given),-,-,-,.,-,-
O=C(OC(C(=O)NCc1ccc2c(c1)OCO2)c1ccccc1F)c1ccco1 (stereo not given),.,.,.,83.8,.,.
O=C(N[C@@H]1CC[C@@H](CCNS(=O)(=O)c2cccc(Cl)c2)O[C@H]1CO)c1ccncc1,-,-,-,-,-,-
SMILES,E-selectin induc,FN deposit inh,FGF22 binding,C2C12 statin,SIRT5 block,rRNA inh HTS
CC(C)=CC(=O)OCC(=O)Nc1ccc(SC(F)F)cc1,-,-,44,.,-,.
CC(C)CN(CC(C)C)S(=O)(=O)N1CCC(C(=O)NCCc2ccc(Cl)cc2)CC1,.,.,-,-,16.1,-
O=C(Nc1ccccc1Cl)c1sccc1-c1ccccc1,.,-,-,-,79.4,-
CCN(CC(=O)Nc1cc(Cl)ccc1C)C(=O)CCOc1ccccc1C,.,-,.,-,-,-
CNC(=O)CSc1nnc(-c2ccco2)n1-c1cccc(C)c1,-,-,-,-,-,-
CCOc1cc(-c2cc(-c3ccccc3)nc(N)c2C#N)ccc1O,.,.,.,-,.,.
O=C(N[C@H]1CC[C@H](CCNS(=O)(=O)c2ccccc2Cl)O[C@@H]1CO)c1ccc(F)cc1,-,-,-,-,-,-
Cn1c(C(=O)N2CCN(c3ccc([N+](=O)[O-])cc3)CC2)cc2c(=O)[nH]c3ccccc3c21,-,-,44,-,-,-
CCOC(=O)C1CCN(C(=O)c2ccc3c(=O)n4nc(Nc5ccccc5OC)sc4nc3c2)CC1,-,-,2.4,-,-,-
CCCC(=O)Nc1ccc2c(c1)C(=O)N(C)[C@@H]1CC[C@H](CC(=O)NCC3CCCCC3)O[C@@H]1CO2,-,-,-,-,-,-
CC(=O)Nc1ccc(NC2=C/C(=N/S(=O)(=O)c3cccs3)c3ccccc3C2=O)cc1,.,.,-,.,-,-
C[C@@H]1CN([C@H](C)CO)S(=O)(=O)c2ccc(C3=CCCCC3)cc2O[C@@H]1CN(C)C(=O)c1ccccc1,-,-,-,-,-,-
O=C1CC(c2cccc(F)c2)c2c(c3ccccc3[nH]c2=O)O1 (stereo not given),.,-,43,.,-,-
Cc1ccc2c(C)c(C(=O)NCCc3ccco3)oc2c1C,-,-,-,-,-,-26
O=C(C1CCC1)N1CCCCN2[C@@H](CO)[C@H](c3ccc(C#CC4CCCC4)cc3)[C@@H]2C1,.,.,-,.,-,.
COc1cccc(CN(C)C[C@@H]2OCc3cn(nn3)CCCC(=O)N([C@@H](C)CO)C[C@H]2C)c1,-,-,.,-,.,-
C[C@H](CO)N1C[C@H](C)[C@H](CN(C)C(=O)NC2CCCCC2)OCCCC[C@H](C)Oc2ccc(N(C)C)cc2C1=O,-,-,-,-,-,-
